ARFGAP1 inhibitor: inhibitors of rat ARFGAP1; Q62848; Arfgap1-stimulated ARF1 GTP hydrolysis, GDP FP detection; inhibition, % at 16.5 µM; actives 0.26% (n = 360,000); AID 651572;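 active = inhibition above a per-plate limit, mean inhibition of low control wells plus 3 SD, cut at about 25% in these data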;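 also: 0% = DMSO wells with enzyme and 100% = wells lacking Arfgap1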
Target sequence (Q62848 1-136 limits assumed): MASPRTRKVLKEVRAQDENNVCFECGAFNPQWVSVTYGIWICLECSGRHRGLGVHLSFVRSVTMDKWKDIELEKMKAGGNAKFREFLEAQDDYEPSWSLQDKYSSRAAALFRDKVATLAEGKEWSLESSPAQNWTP
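Replicates: Single well per compound | Assay system: Truncated rat Arfgap1 GAP domain | Control set: No-Arfgap1 wells (100%) versus DMSO full-reaction wells (0%) | Times: Enzyme reaction 120 min at 25 °C after 20 min preincubation | Reagent: Human ARF1(Δ1-17)-GTP substrate | Measured by: Tracer-displacement fluorescence polarization with EDTA stop, 620/688 nm | Measure: Percent inhibition of Arfgap1-stimulated GTP hydrolysis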
esBAF inh: inhibitors of esBAF chromatin remodeling in mouse ES cells; Bmi1-luciferase knock-in reporter, 24 h; 100% = twice the neutral-well signal; reporter increase, % at 12.5 µM; actives 2% (n = 350,000); AID 602393; in the data active = activation above about 40%; inconclusive = no clear call, values can overlap the other calls;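 also: 0% = median of the plate's neutral control wells and 100% = double that signal; a rise in the Bmi1 reporter signal indicates esBAF inhibition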
SMARCA2 act: SMARCA2 function activation, primary screen | actives 1% (n = 370,000) | activation, % at 9.1 µM | MG213 cells, MMTV-luciferase reporter, dexamethasone, overnight; in the data active = activation above about 7.8%;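 also: 0% = vehicle wells and 100% = reference activator wells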
ASAP1 inh: blocks human ASAP1-stimulated Arf1 GTP hydrolysis. actives 0.19% (n = 360,000). Q9ULH1. GDP FP detection. inhibition, % at 16.5 µM; in the data active = inhibition above about 25%;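 also: 0% = vehicle with enzyme and substrate and 100% = no enzyme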
Target sequence (Q9ULH1 325-724 limits assumed): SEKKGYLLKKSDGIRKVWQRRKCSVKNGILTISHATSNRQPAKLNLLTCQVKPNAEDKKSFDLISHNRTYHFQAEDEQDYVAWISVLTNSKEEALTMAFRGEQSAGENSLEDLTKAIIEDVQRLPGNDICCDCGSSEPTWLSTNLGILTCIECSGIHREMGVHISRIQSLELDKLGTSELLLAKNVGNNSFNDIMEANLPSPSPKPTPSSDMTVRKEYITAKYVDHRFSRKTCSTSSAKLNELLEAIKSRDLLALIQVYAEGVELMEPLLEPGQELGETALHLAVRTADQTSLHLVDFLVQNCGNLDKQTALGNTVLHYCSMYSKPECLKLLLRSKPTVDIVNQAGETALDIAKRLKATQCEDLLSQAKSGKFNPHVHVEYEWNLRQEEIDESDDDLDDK
* = called active by the depositor; u = inconclusive; x = not tested or not shown. The list is not random: actives were taken first. Their share in the collection is about 2.6%.

SMILES	ARFGAP1 inhibitor	esBAF inh	SMARCA2 act	ASAP1 inh
C[C@H](CO)N1C[C@H](C)[C@H](CN(C)Cc2ccc(C(F)(F)F)cc2)Oc2ccc(NS(=O)(=O)c3cccs3)cc2CC1=O	x	-4	x	x
Cc1nc2ccc(S(=O)(=O)Nc3cc(-c4nc5cccnc5s4)ccc3C)cc2s1	9	61*	1	6
Cc1ccc2cc(CN(C(=O)c3ccco3)c3ccccc3)c(=O)[nH]c2c1	-2	54*	1	-5
C[C@H]1CN([C@@H](C)CO)C(=O)Cc2cc(NS(=O)(=O)c3cccs3)ccc2O[C@@H]1CN(C)Cc1ccc(-c2ccccc2)cc1	x	3	x	x
C=CCN1C(=O)/C(=C/c2ccc(OCC(=O)O)cc2)S/C1=N/c1nccs1	2	x	2	-16
COc1ccc(CCN=C(N)NS(=O)(=O)c2ccc(C)c(C)c2)cc1OC	4	-10	1	-16
COc1cc(/C=N/NC(=O)c2cc(-c3ccco3)nc3ccccc23)cc(OC)c1O	5	x	-4	10
Cc1noc(C)c1S(=O)(=O)Nc1ccc2c(c1)CC(=O)N([C@H](C)CO)C[C@@H](C)[C@@H](CN(C)C(=O)Nc1cccc3ccccc13)O2	x	-3	x	x
CCCNC(=O)C[C@H]1C[C@H]2c3cc(NC(=O)c4ccc5c(c4)OCO5)ccc3O[C@H]2[C@@H](CO)O1	x	3	x	x
Cc1cccc(Cc2nnc(CCC(=O)N3CCCCC3c3nccs3)o2)c1 (configuration not stated)	-10	x	-7	-6
O=C(NCc1ccccc1)c1cc(-c2cccc(O)c2)on1	-4	68*	4	-3
COc1ccccc1-c1cnc2c(c1)C(=O)N([C@H](C)CO)C[C@@H](C)[C@@H](CN(C)C(C)=O)O2	x	0	x	x
CCOC(=O)C1CCN(C2=NC(=O)/C(=C/c3ccc(Cl)cc3)S2)CC1	-2	-3	-3	0
CC(OC(=O)c1ccco1)C(=O)Nc1nc(-c2ccccc2)cs1 (configuration not stated)	2	48*	-1	2
O=C(Nc1ccccc1)Nc1ccccc1	11	49*	4	-8
O=C(O)c1cccc(-c2csc(C(O)c3ccccc3)n2)c1 (configuration not stated)	8	43*	-4	12
Cc1cc(OCc2cc(C(=O)N(C)Cc3ccccn3)no2)cc(C)c1Cl	-4	75*	8	6
O=C(/C=C/C=C/c1ccc2c(c1)OCO2)N1CCCCC1	2	51*	4	19
O=c1c2ccccc2nc2sc(Nc3ccc(F)cc3)nn12	23	u	4	7
Cc1c(Cl)ccc2sc(NC(=O)C3CC3)nc12	3	53*	-5	14
C[C@H]1CN([C@@H](C)CO)C(=O)c2cc(-c3cccc(F)c3)cnc2O[C@H]1CN(C)C(=O)C1CCC1	x	3	x	x
CN(CCCC1CCCC1)C(=O)CCc1nnc(-c2ccccc2)o1	7	84*	4	-2
Oc1c(C=Nc2cccnc2)sc2ccccc12	6	x	7.9*	-4
Fc1ccc(-c2cn3cc(C(F)(F)F)cc(Cl)c3n2)cc1	-2	46*	6	-14
COC(=O)C[C@@H]1CC[C@@H](NC(=O)c2ccccc2)[C@@H](CO)O1	x	2	x	x
SMILES	ARFGAP1 inhibitor	esBAF inh	SMARCA2 act	ASAP1 inh
CCCC(=O)Nc1nc2ccc3nc(C)sc3c2s1	0	41*	3	5
Clc1cccc(CNc2ccn3nc(-c4cccs4)cc3n2)c1	12	59*	2	5
Cc1ccc(NC(=O)c2cc(-c3cccc(O)c3)on2)cc1C	2	49*	6	5
COc1ccc(S(=O)(=O)Nc2ccc3c(c2)C(=O)N([C@H](C)CO)C[C@@H](C)[C@@H](CN(C)Cc2ccccc2)OCCCC[C@H](C)O3)cc1	x	-10	x	x
O=C(CCNS(=O)(=O)c1ccc2[nH]c(=O)oc2c1)Nc1cccc(Br)c1	6	-2	7.8*	4
O=C(COc1ccccc1C(=O)c1cnn(-c2ccccc2)c1)Nc1ccccc1	15	49*	6	-1
CC(C)(C)c1ccc(-c2nnc(N)o2)cc1	0	58*	7	-6
O=C(Nc1ccc2nc3ccccc3nc2c1)c1ccc(Br)cc1	24	17	-3	10
COc1ccc(N/C=C\C(=O)c2ccc(C)cc2)cc1OC	-6	52*	6	-7
CC(C)CC#Cc1ccc2c(c1)O[C@H](CN(C)C(=O)C1CCCCC1)[C@H](C)CN([C@@H](C)CO)S2(=O)=O	x	-16	x	x
Cc1ccc(CNc2nc(C)cs2)cc1	3	46*	4	-4
O=C(N/N=C/c1ccc(Cl)cc1Cl)c1cccc(F)c1	9	63*	4	-8
CCOc1ccc(NC(C(=O)Nc2cccc(C(C)=O)c2)c2ccccc2)cc1 (configuration not stated)	-4	x	-3	-3
COC(=O)c1ccc(NC(=O)Nc2ccc(OC)cc2)cc1	3	12	0	-4
COc1ccc(NC(=O)Nc2ccc3c(c2)C(=O)N([C@H](C)CO)C[C@@H](C)[C@H](CN(C)Cc2ccc(-c4ccccc4)cc2)O3)cc1	x	0	x	x
COc1cc(N=CC2=C(O)c3ccccc3C2=O)cc(OC)c1	-3	43*	-2	-3
Cc1cccc(NC2=C/C(=N/S(=O)(=O)c3cccs3)c3ccccc3C2=O)c1	12	x	-1	33*
N#Cc1ccccc1OCc1nnc(-c2ccccc2Br)o1	22	55*	2	-5
Cc1noc(C)c1S(=O)(=O)Nc1ccc2c(c1)C(=O)N([C@H](C)CO)C[C@@H](C)[C@H](CN(C)Cc1ccc(Cl)c(Cl)c1)O2	x	5	x	x
O=C(C[C@H]1CC[C@H](NC(=O)Nc2cc(F)ccc2F)[C@H](CO)O1)NCc1ccccn1	x	-1	x	x
COc1ccc(/C=C2\COc3ccccc3C2=O)cc1OC	15	x	4	-5
CCCn1c(-c2ccc[nH]c2=O)nc2ccccc21	3	-1	-3	3
C[C@@H]1CN([C@H](C)CO)C(=O)c2cc(NS(C)(=O)=O)ccc2O[C@@H](C)CCCCO[C@@H]1CN(C)S(=O)(=O)c1cccs1	x	-4	x	x
C[C@@H]1CN([C@H](C)CO)C(=O)c2cc(NC(=O)CCC(F)(F)F)ccc2O[C@H]1CN(C)S(=O)(=O)c1ccc(Cl)cc1	x	2	x	x
C[C@@H]1CCCCO[C@H](CN(C)C(=O)CCCN(C)C)[C@H](C)CN([C@H](C)CO)C(=O)c2cc(NC(=O)c3ccccc3)ccc2O1	x	-3	x	x
SMILES	ARFGAP1 inhibitor	esBAF inh	SMARCA2 act	ASAP1 inh
CCCCCCCNC(=O)C1(CC2CC(c3ccccc3)=NO2)CCN(C(=O)OC(C)(C)C)CC1 (configuration not stated)	4	62*	2	-11
COc1cc(Br)cc(/C=C/c2ccc3cccc(O)c3n2)c1OC	-7	9	0	-4
CO[C@@H]1CN(C)C(=O)c2ccc(NC(=O)C3CC3)cc2OC[C@H](C)N(C(=O)C2CCOCC2)C[C@H]1C	x	2	x	x
Cc1cccc(N2C(=O)CC(N(O)c3ccccc3)C2=O)c1 (configuration not stated)	12	61*	1	-8
Cc1cccc(-c2noc(CCC(=O)NCc3ccccc3)n2)c1	-1	-11	-3	-19
N/C(=N\OC(=O)COc1ccc(Cl)cc1Br)c1cccnc1	10	x	4	2
COCC(=O)N1C[C@@H]2[C@H](c3ccccc31)[C@H](CO)N2C(=O)NC(C)C	x	-3	x	x
Cc1ccc(Cc2c(-c3ccccc3)nc3c(C)cc(Br)cn23)cc1	4	x	-1	0
Nc1cc(C(=O)c2ccccc2)ccc1N1CCOCC1	5	52*	-2	2
CN(C)CC(=O)Nc1ccc2c(c1)[C@@H]1C[C@@H](CC(=O)NCc3cc(F)ccc3F)O[C@@H](CO)[C@@H]1O2	x	2	x	x
